From ChEMBL document CHEMBL5226322, “Harnessing the Role of HDAC6 in Idiopathic Pulmonary Fibrosis: Design, Synthesis, Structural Analysis, and Biological Evaluation of Potent Inhibitors” (J Med Chem, 2021)
Calls of active or inactive are those of the source. No cut-off for these calls is given here.

Key:
Histone deacetylase 1 [1] = molecular target: T1, Histone deacetylase 1 (Homo sapiens, UniProt Q13547); assay: Inhibition of human recombinant HDAC1 using ZMAL (Z-(Ac)Lys-AMC) as fluorogenic substrate incubated for 120 mins by microplate reader assay
T1 sequence (Q13547 whole entry): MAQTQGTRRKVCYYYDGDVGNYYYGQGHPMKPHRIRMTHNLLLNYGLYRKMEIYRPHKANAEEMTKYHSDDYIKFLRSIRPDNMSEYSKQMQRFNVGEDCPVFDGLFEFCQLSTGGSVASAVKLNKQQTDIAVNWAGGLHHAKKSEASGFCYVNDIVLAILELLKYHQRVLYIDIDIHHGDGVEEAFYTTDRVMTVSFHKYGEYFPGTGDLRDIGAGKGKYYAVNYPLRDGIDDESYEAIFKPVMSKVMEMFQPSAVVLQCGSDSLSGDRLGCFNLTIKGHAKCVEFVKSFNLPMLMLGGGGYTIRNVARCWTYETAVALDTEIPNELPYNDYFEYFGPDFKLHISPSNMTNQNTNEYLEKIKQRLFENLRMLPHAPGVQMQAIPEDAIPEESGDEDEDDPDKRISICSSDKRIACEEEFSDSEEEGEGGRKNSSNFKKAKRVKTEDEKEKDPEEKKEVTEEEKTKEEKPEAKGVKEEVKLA

[2] = molecular target: T2, Protein deacetylase HDAC6 (Homo sapiens, UniProt Q9UBN7); assay: Inhibition of human recombinant HDAC6 using ZMAL (Z-(Ac)Lys-AMC) as fluorogenic substrate incubated for 120 mins by microplate reader assay
T2 sequence (Q9UBN7 whole entry): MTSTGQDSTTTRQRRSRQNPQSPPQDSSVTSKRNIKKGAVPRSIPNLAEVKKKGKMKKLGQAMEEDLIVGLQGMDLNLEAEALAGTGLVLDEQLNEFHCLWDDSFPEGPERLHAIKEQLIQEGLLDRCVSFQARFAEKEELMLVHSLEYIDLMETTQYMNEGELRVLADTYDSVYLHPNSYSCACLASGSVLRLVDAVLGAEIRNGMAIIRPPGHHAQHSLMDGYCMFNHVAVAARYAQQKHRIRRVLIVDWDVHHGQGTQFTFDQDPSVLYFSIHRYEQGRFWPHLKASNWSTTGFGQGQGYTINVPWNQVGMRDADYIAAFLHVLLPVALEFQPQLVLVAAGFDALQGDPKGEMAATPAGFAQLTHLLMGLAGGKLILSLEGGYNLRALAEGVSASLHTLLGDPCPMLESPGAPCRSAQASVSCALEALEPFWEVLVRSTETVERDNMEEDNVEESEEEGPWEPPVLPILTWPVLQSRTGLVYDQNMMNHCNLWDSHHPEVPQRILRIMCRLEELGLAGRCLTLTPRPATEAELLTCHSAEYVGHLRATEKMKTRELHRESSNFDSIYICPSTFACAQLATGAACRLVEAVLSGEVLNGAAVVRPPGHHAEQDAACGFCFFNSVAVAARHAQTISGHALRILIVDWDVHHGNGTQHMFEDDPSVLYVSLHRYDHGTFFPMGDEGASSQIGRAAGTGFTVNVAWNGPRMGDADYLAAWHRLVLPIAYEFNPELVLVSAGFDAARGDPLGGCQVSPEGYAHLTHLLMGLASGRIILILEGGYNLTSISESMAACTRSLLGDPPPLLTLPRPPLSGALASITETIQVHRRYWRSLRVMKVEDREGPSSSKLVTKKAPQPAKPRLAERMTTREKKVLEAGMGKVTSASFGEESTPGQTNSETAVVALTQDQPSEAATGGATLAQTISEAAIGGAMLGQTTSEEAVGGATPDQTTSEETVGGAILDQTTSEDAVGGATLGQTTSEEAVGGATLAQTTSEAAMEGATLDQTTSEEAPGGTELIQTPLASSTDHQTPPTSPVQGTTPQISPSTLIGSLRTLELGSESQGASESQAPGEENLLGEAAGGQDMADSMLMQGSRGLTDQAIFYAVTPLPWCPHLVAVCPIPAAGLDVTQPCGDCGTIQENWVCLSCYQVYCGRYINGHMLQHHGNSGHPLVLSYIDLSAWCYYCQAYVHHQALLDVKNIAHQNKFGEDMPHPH

Histone deacetylase 1 [3] = molecular target: T1, Histone deacetylase 1; assay: Inhibition of HDAC1 in human NB-4 cells assessed as increase in acetylation of histone H3 at 5 uM incubated for 30 hrs by western blot analysis; format: cell-based
In short: (§1)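 Whole lysates (35 μg) and acid-extracted histones (2 μg) run on SDS-PAGE and blotted for acetylated tubulin or acetyl-histone H3; GAPDH or H4 as loading controls.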

[4] = molecular target: T3, Protein deacetylase HDAC6 (Homo sapiens) (UniProt Q9UBN7); assay: Inhibition of HDAC6 in human NB-4 cells assessed as increase in acetylation of alpha-tubulin at 5 uM incubated for 30 hrs by western blot analysis; format: cell-based; in short: as §1
T3 sequence (whole entry): T2 sequence (Q9UBN7 whole entry)

Histone deacetylase 1 [5] = molecular target: T1, Histone deacetylase 1; assay: Inhibition of HDAC1 in human U87 cells assessed as increase in acetylation of histone H3 at 5 uM incubated for 30 hrs by western blot analysis; format: cell-based; in short: as §1
[6] = molecular target: T3, Protein deacetylase HDAC6 (Homo sapiens); assay: Inhibition of HDAC6 in human U87 cells assessed as increase in acetylation of alpha-tubulin at 5 uM incubated for 30 hrs by western blot analysis; format: cell-based; in short: as §1
[7] = Inhibition of spheroid count in IPF patient derived human Airway basal cell incubated for 14 days by Bright-field microscopy analysis; format: functional, cell-based
In short: (§2)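 Airway basal cells from bronchial brushings of IPF patients, 10⁴ cells in Matrigel on transwell inserts with 1:1 BEGM/DMEM. Treated 14 days (1–50 nM per methods; 0.1–50 nM per legend), medium changed every 7 days.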

Airway basal cell [8] = assay: Inhibition of spheroid count in IPF patient derived human Airway basal cell assessed as reduction in sphere count at 20 to 50 nM incubated for 14 days by Bright-field microscopy analysis; format: functional, cell-based; conditions: dose 20-50 nM, time 14.0 day; in short: as §2
[9] = Inhibition of cell proliferation in IPF patient derived human Airway basal cell incubated for 14 days by MTT assay; format: functional, cell-based; conditions: 336 h
In short: (§3)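 IPF patient airway basal cell 3D organoid cultures (10⁴ cells in Matrigel, 1:1 BEGM/DMEM) treated 14 days at 1–50 nM, medium changed weekly. Proliferation read by colorimetric MTT on day 14. Mean ± SEM of triplicates, n=3; repeated-measures ANOVA/Friedman test. Reported IC50 is the mean of the count-based and MTT-based IC50s.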

Airway basal cell [10] = assay: Inhibition of cell proliferation in IPF patient derived human Airway basal cell at 20 to 50 nM incubated for 14 days by MTT assay; format: functional, cell-based; conditions: dose 20-50 nM, time 14.0 day; in short: as §3
Homo sapiens = species: Homo sapiens; assay: Inhibition of broncho-sphere formation in IPF patient derived human lung organoid assessed as inhibition of 3D organoid formation at 0.1 to 50 nM incubated for 14 days by Bright-field microscopy analysis; format: functional; conditions: dose 0.1-50 nM, time 14.0 day; in short: as §2
[11] = molecular target: T3, Protein deacetylase HDAC6 (Homo sapiens); assay: Inhibition of HDAC6 in human U2OS cells assessed as increase in acetylation of alpha-tubulin at 5 uM incubated for 30 hrs by western blot analysis; format: cell-based; in short: as §1
Histone deacetylase 8 = molecular target: T4, Histone deacetylase 8 (Homo sapiens, UniProt Q9BY41); assay: Inhibition of human recombinant HDAC8 using FLUOR DE LYS fluorometric substrate pre-incubated for 15 mins and followed by substrate addition and measured after 60 mins by microplate reader assay
T4 sequence (Q9BY41 whole entry): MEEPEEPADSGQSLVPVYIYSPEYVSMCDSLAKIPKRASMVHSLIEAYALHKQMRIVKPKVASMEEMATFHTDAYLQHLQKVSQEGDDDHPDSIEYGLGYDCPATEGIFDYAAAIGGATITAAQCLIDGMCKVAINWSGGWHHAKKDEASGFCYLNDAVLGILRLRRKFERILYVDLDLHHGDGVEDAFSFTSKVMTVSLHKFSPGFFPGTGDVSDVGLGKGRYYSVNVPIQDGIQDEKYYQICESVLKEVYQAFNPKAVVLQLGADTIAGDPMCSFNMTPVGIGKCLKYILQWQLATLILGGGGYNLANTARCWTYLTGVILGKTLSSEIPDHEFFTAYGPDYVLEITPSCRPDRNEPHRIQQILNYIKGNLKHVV
In short: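 Recombinant human HDAC8 at 0.45 U/reaction with 0.5% DMSO; DMSO-only enzyme served as control. Enzyme preincubated 15 min with compound, then Fluor de Lys substrate added (50 μM final) for 1 h at 30 °C. Quenched with 2 μM TSA in Developer II for a further 1 h at 30 °C. Fluorescence read at ex 370/em 450 nm. IC50 from nonlinear dose-response fit.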

NIH3T3 [12] = assay: Cytotoxicity in mouse NIH3T3 cells assessed as reduction in cell viability at 1 uM incubated for 24 hrs by neutral red uptake method based UV/visible spectrophotometer analysis; format: toxicity; conditions: nih3t3, 24 h
In short: (§4)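 NIH3T3 mouse fibroblasts grown in DMEM with 10% FCS, L-glutamine/pen-strep and non-essential amino acids (37 °C, 5% CO2). Exposed 24 h to compound diluted from a DMSO stock into medium. Viability measured by Neutral Red uptake: 3 h in NR medium, then acetic acid/ethanol desorb, absorbance at 540 nm. Student's t-test, p<0.05.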

NIH3T3 [13] = assay: Cytotoxicity in mouse NIH3T3 cells assessed as reduction in cell viability at 5 uM incubated for 24 hrs by neutral red uptake method based UV/visible spectrophotometer analysis; format: toxicity; conditions: nih3t3, 24 h
In short: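 NIH3T3 fibroblasts grown in DMEM with 10% FCS, L-glutamine/pen-strep and non-essential amino acids at 37 °C, 5% CO2. Monolayers exposed 24 h to compound diluted from a DMSO stock into medium. Neutral Red medium then added for 3 h at 37 °C. Dye extracted with acetic acid/ethanol desorb solution and absorbance read at 540 nm. Student's t-test, p<0.05.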

NIH3T3 [14] = assay: Cytotoxicity in mouse NIH3T3 cells assessed as reduction in cell viability at 7.5 uM incubated for 24 hrs by neutral red uptake method based UV/visible spectrophotometer analysis; format: toxicity; conditions: nih3t3, 24 h; in short: as §4
NIH3T3 [15] = assay: Cytotoxicity in mouse NIH3T3 cells assessed as reduction in cell viability at 20 uM incubated for 24 hrs by neutral red uptake method based UV/visible spectrophotometer analysis; format: toxicity; conditions: nih3t3, 24 h; in short: as §4
NIH3T3 [16] = assay: Cytotoxicity in mouse NIH3T3 cells assessed as reduction in cell viability at 2 uM incubated for 24 hrs by neutral red uptake method based UV/visible spectrophotometer analysis; format: toxicity; conditions: nih3t3, 24 h; in short: as §4

CC1(C)c2ccccc2N(Cc2ccc(C(=O)NO)cc2)[C@@H]1c1cccnc1
IC50 (Histone deacetylase 1 [1]): 3380 nM
IC50 [2]: 71.3 nM

CC1(C)c2ccccc2N(Cc2ccc(C(=O)NO)cc2)[C@H]1c1cccnc1
IC50 (Histone deacetylase 1 [1]): 16200 nM
IC50 [2]: 90.6 nM

CC1(C)c2ccccc2N(Cc2ccc(C(=O)NO)s2)C1c1cccnc1 (racemic)
IC50 (Histone deacetylase 1 [1]): 6320 nM
IC50 [2]: 811 nM

CC(C)(C)OC(=O)N1CCC2(CC1)c1ccccc1N(Cc1ccc(C(=O)NO)cc1)C2c1cccnc1 (racemic)
IC50 (Histone deacetylase 1 [1]): 8100 nM
IC50 [2]: 152 nM

CC1(C)c2ccccc2N(Cc2ccc(C(=O)NO)cc2)C1c1ccccc1 (racemic)
IC50 (Histone deacetylase 1 [1]): 18700 nM
IC50 [2]: 166 nM

CN1CCC2(CC1)c1ccccc1N(Cc1ccc(C(=O)NO)cc1)C2c1cccc(Cl)c1 (racemic)
IC50 (Histone deacetylase 1 [1]): 8100 nM
IC50 [2]: 111 nM

CN1CCC2(CC1)c1ccccc1N(Cc1ccc(C(=O)NO)cc1)C2c1ccc(F)cc1 (racemic)
inhibition (Histone deacetylase 1 [3]): inactive
inhibition [4]: Active
inhibition (Histone deacetylase 1 [5]): inactive
IC50 (Histone deacetylase 1 [1]): 6160 nM
inhibition [6]: Active
IC50 [2]: 142 nM

COc1ccc2c(c1)C(C)(C)C(c1cccnc1)N2Cc1ccc(C(=O)NO)cc1 (racemic)
IC50 (Histone deacetylase 1 [1]): 5320 nM
IC50 [2]: 67.2 nM

CN1CCC2(CC1)c1ccccc1N(Cc1ccc(C(=O)NO)cc1)C2c1ccccc1 (racemic)
IC50 [7]: 2.55 nM
inhibition (Histone deacetylase 1 [3]): inactive
inhibition [4]: Active
inhibition (Airway basal cell [8]): Active
IC50 [9]: 0.154 nM
inhibition (Airway basal cell [10]): Active
inhibition (Homo sapiens): Dose-Dependent Effect
inhibition (Histone deacetylase 1 [5]): inactive
IC50 (Histone deacetylase 1 [1]): 4290 nM
inhibition [6]: Active
IC50 [2]: 73.2 nM

CC1(C)c2ccccc2N(Cc2ccc(OCCCC(=O)NO)cc2)C1c1cccnc1 (racemic)
IC50 (Histone deacetylase 1 [1]): 1630 nM
IC50 [2]: 616 nM

CC1(C)c2ccccc2N(Cc2ccc(C(=O)NO)cc2)C1c1ccncc1 (racemic)
IC50 [7]: 4.35 nM
inhibition [11]: Active
inhibition (Histone deacetylase 1 [3]): inactive
inhibition [4]: Active
IC50 (Histone deacetylase 8): 4640 nM
inhibition (Airway basal cell [8]): Active
IC50 [9]: 4.97 nM
inhibition (Airway basal cell [10]): Active
inhibition (Homo sapiens): Dose-Dependent Effect
inhibition (Histone deacetylase 1 [5]): inactive
IC50 (Histone deacetylase 1 [1]): 10800 nM
inhibition [6]: Active
IC50 [2]: 61.1 nM

CN1CCC2(CC1)c1ccccc1N(Cc1ccc(C(=O)NO)cc1)C2c1cccnc1 (racemic)
IC50 (Histone deacetylase 1 [1]): 7600 nM
IC50 [2]: 112 nM

CN1CCC2(CC1)c1ccccc1N(Cc1ccc(C(=O)NO)cc1)C2c1ccc(Cl)cc1 (racemic)
IC50 (Histone deacetylase 1 [1]): 3650 nM
IC50 [2]: 165 nM

O=C(CCCCCCC(=O)Nc1ccccc1)NO [VORINOSTAT]
Activity (NIH3T3 [12]): 83%
Activity (NIH3T3 [13]): 31%
Activity (NIH3T3 [14]): 22%
Activity (NIH3T3 [15]): 7%
Activity (NIH3T3 [16]): 62%
